Screens: PubChem BioAssay, several laboratories
IMP-1 inh-1: inhibitors of Pseudomonas aeruginosa IMP-1 metallo-beta-lactamase | AID 1556 | purified IMP-1, nitrocefin hydrolysis, epi-absorbance fluorescence | hit rate 0.45% among 290,000 | inhibition, % at 5.6 µM;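 active means inhibition above the mean plus 3 SD of all compounds in the same screening run, cut at about 4.5% in these data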
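Assay system: purified IMP-1; Quantity: IMP-1 0.2 nM before substrate addition; Medium: HEPES buffer pH 7.1 with ZnSO4 and Brij 35; Incubation: 15 min enzyme–compound preincubation, then 25 min nitrocefin reaction, 25 °C; Signal: fluorescence quenching readout, ex 480/em 530 nm; Controls: DMSO with and without IMP-1; Repeats: singlicate testing.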
VIM-2 inh: blocks Pseudomonas aeruginosa VIM-2 metallo-beta-lactamase | purified VIM-2, nitrocefin hydrolysis, epi-absorbance fluorescence | inhibition, % at 5.6 µM | hit rate 0.89% among 290,000 | AID 1527;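 active means inhibition above the mean of all tested compounds plus 3 SD, cutoff set per screening run, cut at about 7.5% in these data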;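 further: red hydrolysis product quenches plate fluorescence so inhibitors raise well fluorescence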
core dimer inh: HCV core protein dimerization inhibition | TR-FRET GST/Flag-core106 dimerization, 1536-well | inhibition, % at 5 µM | hit rate 0.33% among 300,000 | AID 1899;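 active means inhibition above the mean of all tested compounds plus 3 SD, set per screening campaign, cut at about 45% in these data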
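System: GST-tagged and Flag-tagged HCV core protein residues 1-106 / Input: core106 proteins, GST 13.5 nM and Flag 17 nM / Buffer or medium: KF-containing HEPES buffer, pH 7.45, DTT, CHAPS, BSA / Probe or stimulus: Eu-anti-GST and XL665-anti-Flag labelled anti-tag antibodies / Schedule: 4 h, 22.5 °C incubation / Technique: TR-FRET 671 and 617 nm emission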
NadD inh: NadD (S. aureus) enzyme inhibition; purified NadD enzyme, colorimetric absorbance read-out; inhibition, % at 20 µM; hit rate 0.78% among 360,000; AID 602399; in the data active means inhibition above about 26%
IMP-1 inh-2: blocks IMP-1 metallo-beta-lactamase in VIM-2 selectivity screen | purified IMP-1, nitrocefin hydrolysis, epi-absorbance fluorescence | inhibition, % at 5.6 µM | shares compounds with VIM-2 inh | 1,300 tested, under 10 active; call rule not given here
VIM-2 FRET ctr: VIM-2 FRET inhibition, artifact counter-screen. purified VIM-2, CCF2 FRET substrate hydrolysis. hit rate 23% among 1,300. inhibition, % at 5.6 µM. shares compounds with VIM-2 inh;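 active means inhibition above the mean of all tested compounds plus 3 SD, cut at about 19% in these data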
TEM-1 inh: selectivity counter-screen for VIM-2 inhibitors: E. coli TEM-1 inhibitors; shares compounds with VIM-2 inh; Purified TEM-1, nitrocefin hydrolysis, epi-absorbance fluorescence; inhibition, % at 5.6 µM; hit rate 3% among 1,300;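 active means inhibition above that campaign's mean inhibition plus 3 SD, cut at about 0.46% in these data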
Target sequence (P62593 whole entry, looked up): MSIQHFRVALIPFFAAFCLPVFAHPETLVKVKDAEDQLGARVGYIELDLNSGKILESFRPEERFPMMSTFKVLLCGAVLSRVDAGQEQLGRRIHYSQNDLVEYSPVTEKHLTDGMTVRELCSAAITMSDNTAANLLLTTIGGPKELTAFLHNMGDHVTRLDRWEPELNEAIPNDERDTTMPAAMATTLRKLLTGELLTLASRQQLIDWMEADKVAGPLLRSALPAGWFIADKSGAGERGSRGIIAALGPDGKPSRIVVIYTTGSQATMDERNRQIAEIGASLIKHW
VIM-2 inh conf: confirmation of P. aeruginosa VIM-2 metallo-beta-lactamase inhibitors | purified VIM-2, nitrocefin hydrolysis, epi-absorbance | AID 2187 | shares compounds with VIM-2 inh | inhibition, % at 5.6 µM | hit rate 96% among 1,300;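 active means inhibition of the VIM-2 beta-lactamase enzyme above about 11% from the earlier first-round screen, limit read from the data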
Large screens that a line does not name were inactive (follow-up assays come after a bar, where shown). A selection: hits, their analogues and other compounds. The true share with any hit is near 1.9%.

CN(C)S(=O)(=O)c1ccc(NC(=O)COc2ncnc3sccc23)cc1	VIM-2 inh 21.8 | IMP-1 inh-2 inactive | VIM-2 FRET ctr inactive | TEM-1 inh inactive | VIM-2 inh conf inactive
O=C(CN(C(=O)CCC(=O)Nc1nccs1)c1ccc(F)cc1)NCCc1ccccc1	none
COc1cc(/C=N/NC2=NCCCCC2)ccc1O	none
CCOC(=O)C1=C(C)N=c2s/c(=C\c3ccc(OCC(=O)O)c(OC)c3)c(=O)n2C1c1ccc(OC)cc1 (stereo not drawn)	none
CC(C)(C)c1ccc(COc2ccsc2C(=O)O)cc1	VIM-2 inh 20.5 | IMP-1 inh-2 inactive | VIM-2 FRET ctr 47.6 | TEM-1 inh inactive | VIM-2 inh conf 28.5
O=C(COc1ccccc1Cl)NCCCNC(=O)c1cccnc1	none
COc1cccc(COC(=O)C2CCN(S(=O)(=O)c3ccc(F)cc3)CC2)c1OC	none (no result: IMP-1 inh-1, VIM-2 inh, core dimer inh)
O=c1[nH]c(-c2ccccc2)c(-c2ccccc2)o1	none
COC(=O)c1ccccc1S(=O)(=O)NNC(=O)c1ccccc1-n1cccc1	none
COc1ccccc1Nc1nnc(SCc2cc(=O)n3ccsc3n2)s1	VIM-2 inh 12.7 | IMP-1 inh-2 inactive | VIM-2 FRET ctr inactive | TEM-1 inh 3.0 | VIM-2 inh conf 12.0
COc1ccccc1C1=NOC(C)(c2nnc(-c3cccc(Cl)c3)o2)C1 (stereo not drawn)	none (no result: IMP-1 inh-1, VIM-2 inh)
Cn1nc(-c2ccc(OCC(N)=O)cc2)c2ccccc2c1=O	VIM-2 inh 12.9 | IMP-1 inh-2 inactive | VIM-2 FRET ctr inactive | TEM-1 inh inactive | VIM-2 inh conf 30.4
CON(C)S(=O)(=O)c1cccc(C(=O)Oc2ccc(N(C)S(=O)(=O)c3ccccc3)cc2)c1	none
O=C1CS/C(=N\N=C\c2ccco2)N1c1ccccc1	none
CCc1ccc(NC(=O)C2CCCN(S(=O)(=O)c3cnc[nH]3)C2)cc1 (stereo not drawn)	none
COc1ccc(C2=Nn3c(nnc3-c3ccccn3)SC2)cc1OC	VIM-2 inh 52 | IMP-1 inh-2 inactive | VIM-2 FRET ctr inactive | TEM-1 inh inactive | VIM-2 inh conf 67
c1ccc(-c2nc(NCCCn3ccnc3)c3ccccc3n2)cc1	VIM-2 inh 22 | IMP-1 inh-2 inactive | VIM-2 FRET ctr inactive | TEM-1 inh inactive | VIM-2 inh conf 36
Cc1ccc2nc(Cl)c(/C=N/NC(=O)[C@H]3C[C@@H]3c3ccccc3)cc2c1	none
Cc1ccc(CNC(=O)c2ccc(N3CCC4(CC3)CC(c3cccc(Br)c3)=NO4)c(NC(=O)c3ccccc3)c2)cc1	none (no result: IMP-1 inh-1, VIM-2 inh)
COc1ccc(OC)c(C2=Nn3c(nnc3-c3cc(OC)c(OC)c(OC)c3)SC2)c1	VIM-2 inh 13 | IMP-1 inh-2 inactive | VIM-2 FRET ctr inactive | TEM-1 inh inactive | VIM-2 inh conf 26
Cc1cc(OCC(=O)NC2CCN(Cc3ccccc3)CC2)c2c(C)c(C)c(=O)oc2c1	VIM-2 inh 34.0 | IMP-1 inh-2 inactive | VIM-2 FRET ctr inactive | TEM-1 inh inactive | VIM-2 inh conf 48.3
O=C(NCC(c1ccco1)N1CCOCC1)c1c(F)cccc1F (stereo not drawn)	none (no result: IMP-1 inh-1, VIM-2 inh)
Cc1cc(C)n(-c2cc(N3CCN(S(=O)(=O)c4ccc(C)c(C)c4)CC3)ccc2[N+](=O)[O-])n1	none
Cc1nc(NCCc2cnc[nH]2)c2oc3ccccc3c2n1	VIM-2 inh 70.7 | IMP-1 inh-2 inactive | VIM-2 FRET ctr inactive | TEM-1 inh 1.7 | VIM-2 inh conf 84.1
CCCOc1ccccc1C(=O)Nc1ccc(S(=O)(=O)N2CCN(C)CC2)cc1	VIM-2 inh 51 | IMP-1 inh-2 inactive | VIM-2 FRET ctr inactive | TEM-1 inh inactive | VIM-2 inh conf 65
O=C(Nc1oc2ccc(Cl)cc2c(=O)c1-c1ccc(F)cc1)c1ccco1	none
CC(=O)Nc1ccc(Nc2nc(C)nc3c2oc2ccccc23)cc1	VIM-2 inh 18.1 | IMP-1 inh-2 inactive | VIM-2 FRET ctr inactive | TEM-1 inh inactive | VIM-2 inh conf 28.6
CCN(CC)CCCNc1nc2cc(OC)c(OC)cc2c2nc(-c3cccnc3)nn12	VIM-2 inh 22 | IMP-1 inh-2 inactive | VIM-2 FRET ctr inactive | TEM-1 inh inactive | VIM-2 inh conf 42
CN1CCN(C(=O)CSc2nc(-c3ccco3)cc(C(F)(F)F)n2)CC1	VIM-2 inh 42.8 | IMP-1 inh-2 inactive | VIM-2 FRET ctr inactive | TEM-1 inh inactive | VIM-2 inh conf 57.5
CN1CCN(c2ncnc3c2ncn3[C@H]2CN(Cc3ccccc3)C[C@@H](CO)O2)CC1	none (no result: IMP-1 inh-1, VIM-2 inh, core dimer inh)
CC(C)N1CCc2c(sc(NC(=O)c3cc(-c4cccs4)nc4ccccc34)c2C(N)=O)C1	VIM-2 inh 20 | IMP-1 inh-2 inactive | VIM-2 FRET ctr inactive | TEM-1 inh inactive | VIM-2 inh conf 46
CC(NC(=O)CCNC(=O)c1ccc(C(C)(C)C)cc1)c1ccccc1 (stereo not drawn)	none (no result: IMP-1 inh-1, VIM-2 inh, core dimer inh)
Cc1cc(NCCCn2ccnc2)n2nc(C)c(-c3ccccc3)c2n1	VIM-2 inh 68 | IMP-1 inh-2 inactive | VIM-2 FRET ctr inactive | TEM-1 inh inactive | VIM-2 inh conf 79
CCOC(=O)c1cnc(-n2nc(C)cc2C)nc1NC1CCCCC1	VIM-2 inh 14.3 | IMP-1 inh-2 inactive | VIM-2 FRET ctr inactive | TEM-1 inh inactive | VIM-2 inh conf 27.7
CCN1CCN(C(=O)CCNC(=O)Cn2ccc3ccccc3c2=O)CC1	none
COCCCNc1cc(C)nc2ccccc12	none
Cc1cc(NCCCn2ccnc2)n2nc(C)c(-c3ccc(Cl)cc3)c2n1	VIM-2 inh 50 | IMP-1 inh-2 inactive | VIM-2 FRET ctr inactive | TEM-1 inh inactive | VIM-2 inh conf 60
Cc1cc(NCCCn2ccnc2)n2ncc(-c3ccccc3)c2n1	VIM-2 inh 57 | IMP-1 inh-2 inactive | VIM-2 FRET ctr inactive | TEM-1 inh 1.4 | VIM-2 inh conf 73
CCOC(=O)c1cnc(-n2nc(C)cc2C)nc1Nc1ccc(N(C)C)cc1	VIM-2 inh 25.8 | IMP-1 inh-2 inactive | VIM-2 FRET ctr inactive | TEM-1 inh inactive | VIM-2 inh conf 75.0
N#Cc1c(NC(=O)c2ccccc2)sc2c1CCCCC2	none
Cc1c(OCC(=O)N[C@@H](CSCc2ccccc2)C(=O)O)ccc2c3c(c(=O)oc12)CCC3	VIM-2 inh 13.1 (no result: core dimer inh) | IMP-1 inh-2 inactive | VIM-2 FRET ctr inactive | TEM-1 inh inactive | VIM-2 inh conf 19.3
CC(=O)Nc1cccc(-c2nnc(SCC(=O)n3c4c(c5ccccc53)CCCC4)n2C)c1	VIM-2 inh 15.5 | IMP-1 inh-2 inactive | VIM-2 FRET ctr inactive | TEM-1 inh inactive | VIM-2 inh conf inactive
O=Cc1ccc(N2N=C(c3ccccc3)CC2c2ccccc2)cc1 (stereo not drawn)	none
Cc1nc(N2CCOCC2)c2oc3ccccc3c2n1	VIM-2 inh 18.5 | IMP-1 inh-2 inactive | VIM-2 FRET ctr inactive | TEM-1 inh inactive | VIM-2 inh conf 33.8
C[C@H](NC(=O)[C@@H]1CCCN1C(=O)[C@@H]1CCCN1C(=O)c1cccs1)c1ccccc1	none (no result: IMP-1 inh-1, VIM-2 inh, core dimer inh)
